Screening results: PubChem BioAssay, Sanford-Burnham Center for Chemical Genomics
A selection: hits, their analogues and other compounds. The true share with any hit is near 3.3%.
CendR NRP1 mod = NRP-1/CendR interaction modulation. inhibition, % at 25 µM. AID 602438. actives 0.85% (n = 360,000). FAM-RPARPAR peptide binding to NRP-1, fluorescence polarization;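 active = inhibition or corrected inhibition above about 18%, plus a signal ratio from 0.5 to 1.5, limit read from the data, passing the limit was not always enough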
SENP8 block-1 = inhibitors of human SENP8 protease; purified SENP8, Z-RLRGG-aminoluciferin cleavage, luminescence; Q96LD8; inhibition, % at 10 µM; actives 1.2% (n = 330,000); AID 2540; in the data active = inhibition above about 50%
SENP6 block = blocks the human protease SENP6. Q9GZR1. Recombinant SENP6 catalytic domain, aminoluciferin luminescence. inhibition, % at 10 µM. actives 1.8% (n = 330,000). AID 2599;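 active = inhibition above about 50% at the single tested dose, limit read from the data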;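 also: plate controls were DMSO wells with enzyme for no effect and DMSO wells lacking enzyme for full effect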
Target sequence (Q9GZR1 628-1112 limits assumed): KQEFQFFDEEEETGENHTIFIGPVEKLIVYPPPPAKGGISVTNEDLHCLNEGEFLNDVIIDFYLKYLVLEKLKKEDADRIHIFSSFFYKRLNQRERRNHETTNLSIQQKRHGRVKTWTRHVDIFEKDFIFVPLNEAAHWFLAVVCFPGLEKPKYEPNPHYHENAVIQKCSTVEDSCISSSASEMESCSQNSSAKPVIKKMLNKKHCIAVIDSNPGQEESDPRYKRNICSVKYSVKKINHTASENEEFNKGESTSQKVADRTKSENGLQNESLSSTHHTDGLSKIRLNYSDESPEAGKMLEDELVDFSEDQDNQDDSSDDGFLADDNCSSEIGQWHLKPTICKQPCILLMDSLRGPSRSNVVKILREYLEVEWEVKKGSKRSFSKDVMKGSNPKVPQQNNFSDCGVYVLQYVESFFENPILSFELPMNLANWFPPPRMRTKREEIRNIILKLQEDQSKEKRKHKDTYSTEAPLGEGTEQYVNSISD
SENP7 block = blocks the human protease SENP7. Q9BQF6. recombinant SENP7, Z-RLRGG-aminoluciferin luminescence, 40 min. inhibition, % at 5 µM. actives 1.5% (n = 330,000);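 active = inhibition above about 50% at the single test dose, limit read from the data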;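 also: plate controls were DMSO with enzyme for no effect and no enzyme buffer wells for full effect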
SENP8 block-2 = blocks human SENP8 cleavage of Nedd8 substrate | Q96LD8 | recombinant SENP8, Nedd8 substrate fluorescence | inhibition, % at 20 µM | actives 0.64% (n = 360,000) | AID 602440; in the data active = inhibition mostly above about 40%, no sharp cut-off; inactive = mostly below about 27%
SENP1 FRET inh = SENP1 (human) catalytic domain inhibition | actives 0.21% (n = 360,000) | inhibition, % at 10 µM | recombinant SENP1 catalytic domain, CyPet-SUMO1-YPet FRET cleavage | Q9P0U3 | AID 624204;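 active = inhibition at least 30% at 10 µM, raw YFP signal under a set limit, fluorescence ratio 0.5 to 1.5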;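 also: 0% = enzyme with DMSO and 100% = no enzyme wells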
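material = recombinant human SENP1 catalytic domain, His6-tagged | quantity = 20 pM enzyme | reagent = 25 nM SUMO1 FRET substrate | compound dosing = 10 µM single point, 0.5% DMSO | timing = 50 min enzyme reaction, room temperature, light-protected | detection = FRET, CFP and YFP emission | control set = no-enzyme low, enzyme-DMSO high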
SENP8 confirm = human SENP8 inhibition, confirmed. shares compounds with SENP7 block. Recombinant SENP8, Z-RLRGG-aminoluciferin luminescence, 60 min. inhibition, % at 12.5 µM. actives 40% (n = 6,200). AID 488912;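 active = mean inhibition across replicates above about 50%, limit read from the data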
SENP6 conf = confirmation of human SENP6 protease inhibitors; shares compounds with SENP7 block; recombinant SENP6, Z-RLRGG-aminoluciferin luminescence; inhibition, % at 12.5 µM; actives 58% (n = 6,200)
SENP7 conf = human SENP7 inhibition, confirmed. shares compounds with SENP7 block. recombinant SENP7, Z-RLRGG-aminoluciferin luminescence, 40 min. inhibition, % at 12.5 µM. actives 69% (n = 6,200)
Casp3 select = caspase-3 inhibition (SENP selectivity assay); shares compounds with SENP7 block; purified caspase-3, Z-DEVD-aminoluciferin luminescence, 60 min; inhibition, % at 12.5 µM; actives 60% (n = 6,200); AID 488918;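 active = mean inhibition above about 50%, limit read from the data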;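 also: plate controls were enzyme with DMSO for no effect and wells without caspase-3 for full effect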
Target sequence (P42574 28-227 limits assumed): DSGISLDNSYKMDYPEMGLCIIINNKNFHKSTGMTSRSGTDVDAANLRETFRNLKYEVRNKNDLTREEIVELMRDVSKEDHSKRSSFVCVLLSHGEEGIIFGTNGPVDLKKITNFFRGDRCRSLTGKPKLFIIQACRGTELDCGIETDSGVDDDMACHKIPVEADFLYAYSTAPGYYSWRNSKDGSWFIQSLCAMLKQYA
SENP luc ctr = interferes with luciferase luminescence in SENP counter-screen | actives 39% (n = 6,200) | inhibition, % at 12.5 µM | shares compounds with SENP7 block | Pre-incubated SENP8/Z-RLRGG-aminoluciferin, luciferase luminescence interference;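 active = mean inhibition above about 50% when retested at one dose, limit read from the data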;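 also: plate controls were DMSO wells with completed reaction for no effect and substrate without enzyme for full effect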
An asterisk follows results filed as active; i = inactive; · = no result shown.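 The calls were made as follows, unless noted: active = mean inhibition above about 50% in the one-dose retest (limit read from the data); inactive = the rest.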

SMILES | CendR NRP1 mod | SENP8 block-1 | SENP6 block | SENP7 block | SENP8 block-2 | SENP1 FRET inh | SENP8 confirm | SENP6 conf | SENP7 conf | Casp3 select | SENP luc ctr
CCN(CC(=O)Nc1ccc(NC(C)=O)cc1)C(=O)/C=C/c1ccc(C)o1 | 0.4 | 1.0 | -1.7 | 3.5 | -13.0 | -3.3 | · | · | · | · | ·
Cc1ccc(Oc2cc(-n3nc(C)cc3C)ncn2)cc1 | -9.7 | 20.2 | 53.8* | 46.5 | 16.4 | 1.3 | 36.8 | 38.7 | 73.4* | 38.2 | 23.8
C/C(=N/NC(=O)CCc1ccccc1)c1ccc2c(c1)OCO2 | 5.6 | -12.4 | -3.7 | -6.6 | 4.8 | 2.3 | · | · | · | · | ·
O=C(NCCc1ccc(Cl)cc1)c1cc2ccccn2n1 | -9.4 | -2.2 | -15.4 | -3.4 | 17.9 | 1.2 | · | · | · | · | ·
COc1ccccc1OCC(O)Cn1c(=N)n(Cc2ccccc2)c2ccccc21 (stereo unspecified) | -14.1 | -1.2 | -1.7 | -11.3 | 14.4 | 1.3 | · | · | · | · | ·
O=C1NC2=C(C(=O)CCC2)C(c2ccc3ncccc3c2)N1 (stereo unspecified) | 10.5 | 1.8 | -1.6 | 71.8* | 12.9 | 2.9 | 0.4 | 4.9 | 6.4 | -0.5 | 0.2
Cc1ccnc(Nc2nc3ccccc3o2)n1 | -4.1 | 66.6* | 76.7* | 72.9* | 11.9 | 0.8 | -26.5 | 54.4* | 88.3* | 90.2* | 49.7
O=C(Cn1nnc(-c2ccccc2)n1)Nc1ccc2c(c1)OCO2 | -3.4 | -1.8 | -0.6 | 4.7 | 16.8 | 2.4 | · | · | · | · | ·
CSc1nc(N)nc2c1ncn2CC(=O)Nc1ccc(C)c(C)c1 | 1.9 | -16.0 | -30.3 | -5.4 | -102.3 | 0.6 | · | · | · | · | ·
CC(=O)Nc1cccc(NC(=O)C(=O)Nc2ccc3c(c2)N(C(=O)C2CC2)CCC3)c1 | 7.7 | 28.2 | 58.5* | 50.1* | -20.9 | -5.0 | -4.2 | 30.3 | 74.8* | 65.1* | 23.9
O=C(Nc1ccncc1)c1ccccc1F | 13.5 | -5.2 | -10.4 | 7.8 | 10.6 | 2.5 | · | · | · | · | ·
O=C(NCCc1cn2cccnc2n1)C1CCC(=O)N(Cc2ccccc2F)C1 (stereo unspecified) | -7.1 | · | · | · | -491.6 | 1.1 | · | · | · | · | ·
COc1ccccc1-c1csc(C(NC(C)=O)c2ccccc2)n1 (stereo unspecified) | -2.9 | · | · | · | 7.5 | -2.3 | · | · | · | · | ·
Cc1ccc(-c2nc(-c3ccccn3)no2)cc1[N+](=O)[O-] | -7.0 | 84.7* | 92.0* | 88.5* | 12.5 | 2.1 | 62.9* | 82.9* | 88.2* | 84.8* | 22.8
COc1cccc(/C=N/NC(=O)N/N=C/c2cccc(OC)c2O)c1O | 3.6 | 50.4* | 49.8 | 0.7 | -1.8 | -1.0 | -3.3 | 38.6 | 65.1* | 60.6* | 26.8
CC(=O)Cc1nsc(NC(=O)c2ccc(-c3ccccc3Cl)o2)n1 | -16.7 | 57.4* | 31.5 | 44.6 | -90.6 | 1.4 | 82.7* | 79.2* | 92.1* | 66.4* | 66.0*
Cc1cc(NS(=O)(=O)c2ccc(NC(=O)C(c3ccccc3)c3ccccc3)cc2)no1 | -17.8 | -6.3 | 3.1 | 2.5 | 15.9 | 2.2 | · | · | · | · | ·
Cc1nc(Cc2nnc(SC(C)C(=O)Nc3ccccc3)o2)cs1 (stereo unspecified) | -3.7 | · | · | · | 14.6 | 1.9 | · | · | · | · | ·
CC(C)(C)c1nnc(NC(=O)c2cc(-c3ccccc3)nc3ccccc23)s1 | 3.6 | -1.6 | -17.4 | -3.9 | -51.0 | 0.9 | · | · | · | · | ·
CCOc1ccc(-n2nc3cc(C)c(N)cc3n2)cc1 | -0.6 | 45.7 | 73.3* | 13.2 | i | -67.9 | 40.3 | 74.3* | 94.1* | 37.5 | 5.9
Cc1ccc2ccccc2c1C(O)c1ncc(-c2ccc(Cl)cc2)[nH]1 (stereo unspecified) | -6.7 | · | · | · | 7.8 | 0.6 | · | · | · | · | ·
CC(C)[C@H](NC(=O)OC(C)(C)C)c1cc(C(=O)NCCc2c[nH]c3ccccc23)c(N)s1 | -34.2 | · | · | · | 7.8 | -6.7 | · | · | · | · | ·
COc1ccc(/C=N/OCC(=O)Nc2nc3ccccc3s2)cc1 | 2.6 | 53.4* | 78.4* | 54.1* | -0.5 | 1.5 | -6.9 | -6.0 | -2.4 | 4.3 | 6.1
COc1ccc2cc(-c3csc(-c4cccnc4)n3)ccc2c1 | 0.1 | -13.0 | 5.3 | 67.1* | -133.6 | -4.2 | 16.7 | 12.1 | 14.6 | 10.2 | -0.5
O=C(C[C@H]1CC[C@@H](NC(=O)C2CC2)[C@@H](CO)O1)NCc1ccccc1Cl | 14.9 | · | · | · | 4.4 | 1.1 | · | · | · | · | ·
SMILES | CendR NRP1 mod | SENP8 block-1 | SENP6 block | SENP7 block | SENP8 block-2 | SENP1 FRET inh | SENP8 confirm | SENP6 conf | SENP7 conf | Casp3 select | SENP luc ctr
Cc1ccc(Nc2nc3nonc3[nH]c2=O)cc1Cl | -0.5 | 50.0* | 79.8* | 9.4 | -12.0 | -4.9 | 68.5* | 63.8* | 75.3* | 34.5 | 70.1*
CCn1nccc1C(=O)Nc1ccc(C)c(C)c1 | -12.9 | 65.4* | 70.2* | 82.0* | 10.2 | -2.6 | 69.0* | 63.5* | 90.7* | 83.8* | 75.0*
O=[N+]([O-])c1ccccc1/C=C/c1ccc2ccccc2n1 | 0.8 | 85.0* | 88.2* | 81.5* | 11.0 | -0.9 | 93.5* | 93.4* | 100.1* | 79.4* | 47.4
CCC(C)C(NC(=O)c1ccccc1)C(=O)N1CCN(C(=O)c2ccccc2)CC1 (stereo unspecified) | -10.3 | · | · | · | 18.2 | 1.1 | · | · | · | · | ·
CC(C)C[C@@H](CN1CCC[C@H]1CN1C(=O)C(=O)NC[C@@H]1Cc1ccccc1)N1C[C@H](Cc2ccccc2)N(CC2CCCCCC2)C(=O)C1=O | -5.1 | · | · | · | 12.6 | -0.2 | · | · | · | · | ·
CCOC(=O)[C@]12CCC=C1N(Cc1cccc3ccccc13)C(=O)[C@H](CC(=O)NCCC(C)C)C2 | 3.5 | · | · | · | 2.8 | 0.9 | · | · | · | · | ·
O=C(Nc1nccs1)c1ccc2ccccc2c1 | 2.1 | 69.2* | 73.5* | 71.6* | -1.3 | -1.7 | 81.2* | 80.1* | 92.8* | 70.9* | 80.3*
O=C1CCN2C=Nc3cccc4ccc1c2c34 | 144.2 | 59.3* | 69.4* | 39.4 | i | -20.3 | -25.0 | 17.0 | 6.1 | -5.3 | -5.2
O=C(/C=C/c1ccccc1[N+](=O)[O-])Nc1ccccc1 | 12.4 | 80.6* | 90.0* | 87.0* | 3.1 | -0.2 | 83.2* | 81.7* | 94.2* | 81.4* | 81.2*
O=C(NCC(=O)N(c1ccccc1F)C(C(=O)NC1CCCC1)c1ccco1)c1ccco1 (stereo unspecified) | 5.4 | -10.7 | 0.9 | -13.7 | 1.5 | -0.7 | · | · | · | · | ·
Nc1ccc(C#Cc2ccccc2)cc1 | -3.8 | 3.4 | 32.7 | 13.2 | -7.0 | 2.0 | · | · | · | · | ·
